Reference: paper PMC5161541 (Nuclear medicine and biology, 2016)
Like-named read-outs stand apart in the source and are kept apart here.

What was measured:
[1] = target: sites labeled by [125I]-E-IA-BF-PIPZE (σ1 receptors) (Mus musculus, UniProt O55242); type: binding
[2] = target: T1, σ1 receptors (Mus musculus, UniProt O55242); details: 100 μmol / kg, i.p.; cited from earlier work
[3] = target: T1, σ1 receptors; test: In vivo specific binding and blocking by pretreatment with σ receptor ligands; details: for adverse effects or abnormal behaviors: mice
[4] = target: T1, σ1 receptors; test: Regional brain distribution with blocking pretreatments; type: in vivo, CD-1 mouse; details: 2.5 μmol / kg i.v., 60 min, nine regions
[5] = target: Mu (μ) opioid receptor (Cavia porcellus, UniProt A0ACM8Q262); test: Secondary site spot test, [3H]-DAMGO; type: binding, guinea pig
[6] = target: NET (Mus musculus, UniProt O55192); test: Secondary site spot test, [3H]-Nisoxetine; type: binding
[7] = target: T1, σ1 receptors; test: Competition binding against [3H]-PTZ in mouse brain membranes
[8] = target: T2, σ2 receptors (Mus musculus, UniProt Q8VD00); test: Competition binding against [3H]-DTG with PTZ mask in mouse brain membranes
T2 sequence (Q8VD00 1-176): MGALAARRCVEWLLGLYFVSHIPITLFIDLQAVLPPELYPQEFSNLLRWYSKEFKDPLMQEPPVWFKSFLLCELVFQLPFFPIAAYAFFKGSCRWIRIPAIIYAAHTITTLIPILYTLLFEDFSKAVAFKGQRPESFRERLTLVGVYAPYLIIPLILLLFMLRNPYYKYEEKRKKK

[9] = target: Kappa (κ) opioid receptor (Cavia porcellus, UniProt P41144); test: Secondary site spot test, [3H]-U69593; type: binding, guinea pig
[10] = target: SERT (Mus musculus, UniProt Q60857); test: Secondary site spot test, [3H]-Paroxetine; type: binding
[11] = target: Delta (δ) opioid receptor (Mus musculus, UniProt P32300); test: Secondary site spot test, [3H]-Naltrindole; type: binding
[12] = target: DAT (Mus musculus, UniProt Q61327); test: Secondary site spot test, [125I]-RTI-121; type: binding
[13] = target: vesicular acetylcholine transporter (VAChT); details: read-out: apparent affinity for VAChT in vitro; cited from earlier work
[14] = tested on: σ1 receptors; details: cited from earlier work
[15] = target: cannabinoid receptor type 2 (CB2); details: cited from earlier work
[16] = tested on: cerebral σ1 receptors; details: over 30 h, SPECT; cited from earlier work
[17] = target: T1, σ1 receptors; type: binding
[18] = Temporal biodistribution after i.v. radioligand in CD-1 mice; type: in vivo, CD-1 mouse
Method in brief: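 Radioligand given i.v. to male CD-1 mice, with tissues sampled from 5 min to 24 h. Uptake expressed as %ID/g. Clearance half-lives from heart and lung obtained by monoexponential decay fitting.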

[19] = target: T1, σ1 receptors; test: Calculated binding potential; details: single trial, protein assumed 5% of brain tissue
Method in brief: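 The Scatchard Y-intercept, as Bound/Free in (fmol/mg protein)/nM from the in vitro mouse brain membrane saturation experiment, was converted to tissue-concentration units assuming protein is 5% of brain tissue. This gave binding potential for a single trial.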

[20] = target: T1, σ1 receptors; test: "Hot" saturation binding in mouse brain membranes
Method in brief: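 "Hot" saturation: mouse brain membranes incubated with increasing radioligand concentrations until steady-state binding. Non-specific binding determined in parallel at each concentration with a competing non-radioactive ligand. Specific binding fitted by nonlinear regression to the one-site mass-action equation to give Kd and Bmax. Bound/Free expressed as (fmol/mg protein)/nM for the Scatchard plot. Single experiment.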

[21] = Lipophilicity, shake-flask n-octanol / buffer pH 7.4; type: physicochemical
Method in brief: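 Shake-flask method: radiolabeled test compound partitioned between equal volumes of n-octanol and aqueous buffer pH 7.4, each presaturated with the other. Vortexed, then centrifuged. Each layer sampled in duplicate or triplicate and counted. Counts normalized per g or per mL, and the concentration ratio converted to Log D7.4.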

[22] = TCA protein precipitation assay of plasma protein binding; type: in vitro ADME, mouse; details: for Protein Binding: mouse plasma, 37 °C, 30 min, TCA precipitation, n = 9
Method in brief: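 Radioiodinated test compound incubated in commercial mouse plasma at 37 °C for 30 min. Proteins then precipitated with cold 10% TCA / 5% HCl to measure protein-bound radioactivity.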

[23] = Radiometabolite analysis of tissue extracts and urine by HPLC; type: in vivo, CD-1 mouse; details: for Radiometabolites Whole Brain, 60 min: mouse, in vivo
Method in brief: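 Organs from i.v.-dosed mice, given more radioactivity than in pharmacokinetic studies, counted and homogenized in methanol/acetonitrile/water containing DTG (100 μM). Homogenates centrifuged, with a radioactivity balance taken for extracts and pellets. Extracts diluted with water and filtered (0.45 μm) for radio-HPLC. Urine only diluted with mobile phase and filtered.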

[24] = 0.1 nM [125I]-E-IA-BF-PIPZE, 37 °C, 180 min, means ± SEM (n = 3 – 6)
[25] = Cheng-Prusoff, 0.1 nM [125I]-E-IA-BF-PIPZE, means ± SEM (n = 3 – 6)
[26] = 15 min, defined by BD1063 5 μmol / kg i.v.
[27] = listed as [^125I]-E-IA-BF-PIPZE

Sequence of sites labeled by [125I]-E-IA-BF-PIPZE (σ1 receptors) (O55242 whole entry): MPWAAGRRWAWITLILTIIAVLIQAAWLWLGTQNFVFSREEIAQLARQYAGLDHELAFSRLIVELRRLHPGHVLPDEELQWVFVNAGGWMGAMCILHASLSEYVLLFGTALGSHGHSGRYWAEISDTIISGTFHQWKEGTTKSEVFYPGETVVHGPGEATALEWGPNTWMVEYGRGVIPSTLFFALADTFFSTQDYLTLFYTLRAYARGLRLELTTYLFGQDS
T1 sequence (O55242 whole entry): as above
Sequence of DAT (Q61327 whole entry): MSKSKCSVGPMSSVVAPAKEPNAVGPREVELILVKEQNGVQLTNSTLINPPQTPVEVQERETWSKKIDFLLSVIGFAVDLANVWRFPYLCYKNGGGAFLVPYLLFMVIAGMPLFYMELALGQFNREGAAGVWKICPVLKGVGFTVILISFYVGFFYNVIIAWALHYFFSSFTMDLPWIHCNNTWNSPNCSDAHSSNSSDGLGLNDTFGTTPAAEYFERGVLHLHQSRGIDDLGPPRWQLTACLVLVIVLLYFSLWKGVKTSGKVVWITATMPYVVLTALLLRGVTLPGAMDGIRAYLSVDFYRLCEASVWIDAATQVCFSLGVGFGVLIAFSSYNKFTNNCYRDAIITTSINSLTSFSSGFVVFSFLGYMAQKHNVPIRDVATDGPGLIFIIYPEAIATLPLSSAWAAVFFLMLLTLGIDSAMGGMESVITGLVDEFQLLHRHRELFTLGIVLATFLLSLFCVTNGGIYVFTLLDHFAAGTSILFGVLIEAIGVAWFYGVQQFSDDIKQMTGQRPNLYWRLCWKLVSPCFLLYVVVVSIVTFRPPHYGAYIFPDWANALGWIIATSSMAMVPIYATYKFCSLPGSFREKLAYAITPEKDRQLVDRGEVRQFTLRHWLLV
Sequence of Mu (μ) opioid receptor (A0ACM8Q262 1-400): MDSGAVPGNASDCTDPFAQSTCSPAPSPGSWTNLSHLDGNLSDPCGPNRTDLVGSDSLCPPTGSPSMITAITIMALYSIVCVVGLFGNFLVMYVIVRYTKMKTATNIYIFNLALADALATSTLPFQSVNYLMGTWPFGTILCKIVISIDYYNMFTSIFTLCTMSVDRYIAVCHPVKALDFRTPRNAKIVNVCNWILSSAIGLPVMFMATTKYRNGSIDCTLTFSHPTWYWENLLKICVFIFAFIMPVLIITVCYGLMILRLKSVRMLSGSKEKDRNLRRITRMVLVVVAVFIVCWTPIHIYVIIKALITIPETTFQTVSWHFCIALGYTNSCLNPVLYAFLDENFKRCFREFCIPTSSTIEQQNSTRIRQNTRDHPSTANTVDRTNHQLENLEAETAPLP
Sequence of Delta (δ) opioid receptor (P32300 whole entry): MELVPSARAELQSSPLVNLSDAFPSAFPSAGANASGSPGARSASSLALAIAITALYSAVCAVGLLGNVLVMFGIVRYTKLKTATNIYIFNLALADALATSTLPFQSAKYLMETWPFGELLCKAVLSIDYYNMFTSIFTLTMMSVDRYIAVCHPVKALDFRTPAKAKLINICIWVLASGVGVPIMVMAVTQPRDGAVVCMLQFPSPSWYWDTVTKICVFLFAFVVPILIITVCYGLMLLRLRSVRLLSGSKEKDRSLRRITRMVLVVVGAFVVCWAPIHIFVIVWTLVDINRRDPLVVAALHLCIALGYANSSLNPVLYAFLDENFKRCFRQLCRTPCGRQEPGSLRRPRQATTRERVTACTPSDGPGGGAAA
Sequence of Kappa (κ) opioid receptor (P41144 whole entry): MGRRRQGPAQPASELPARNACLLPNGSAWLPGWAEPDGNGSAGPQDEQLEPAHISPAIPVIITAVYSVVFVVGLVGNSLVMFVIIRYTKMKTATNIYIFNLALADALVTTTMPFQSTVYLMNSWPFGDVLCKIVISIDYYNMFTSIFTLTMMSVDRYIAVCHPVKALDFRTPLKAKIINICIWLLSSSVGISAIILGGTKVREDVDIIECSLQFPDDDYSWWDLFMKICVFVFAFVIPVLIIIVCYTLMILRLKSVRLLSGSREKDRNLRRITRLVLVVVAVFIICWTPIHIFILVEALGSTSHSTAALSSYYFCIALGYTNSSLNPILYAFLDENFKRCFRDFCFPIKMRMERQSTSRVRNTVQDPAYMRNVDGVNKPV
Sequence of NET (O55192 whole entry): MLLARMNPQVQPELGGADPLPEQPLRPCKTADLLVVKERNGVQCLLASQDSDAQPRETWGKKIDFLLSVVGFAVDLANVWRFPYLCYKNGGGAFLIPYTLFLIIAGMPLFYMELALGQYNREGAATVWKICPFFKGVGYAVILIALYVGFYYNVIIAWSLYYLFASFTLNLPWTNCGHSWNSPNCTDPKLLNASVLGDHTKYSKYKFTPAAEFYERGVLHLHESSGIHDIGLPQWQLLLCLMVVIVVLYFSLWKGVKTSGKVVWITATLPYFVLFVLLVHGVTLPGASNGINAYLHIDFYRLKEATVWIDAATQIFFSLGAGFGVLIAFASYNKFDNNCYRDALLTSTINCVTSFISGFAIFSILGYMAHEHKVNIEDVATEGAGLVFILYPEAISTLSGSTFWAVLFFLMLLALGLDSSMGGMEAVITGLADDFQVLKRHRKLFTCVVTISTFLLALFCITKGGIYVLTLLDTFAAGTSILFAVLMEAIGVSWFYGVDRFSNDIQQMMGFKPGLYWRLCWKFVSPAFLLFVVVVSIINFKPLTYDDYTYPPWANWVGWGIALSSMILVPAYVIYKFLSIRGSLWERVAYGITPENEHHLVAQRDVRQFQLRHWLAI
Sequence of SERT (Q60857 whole entry): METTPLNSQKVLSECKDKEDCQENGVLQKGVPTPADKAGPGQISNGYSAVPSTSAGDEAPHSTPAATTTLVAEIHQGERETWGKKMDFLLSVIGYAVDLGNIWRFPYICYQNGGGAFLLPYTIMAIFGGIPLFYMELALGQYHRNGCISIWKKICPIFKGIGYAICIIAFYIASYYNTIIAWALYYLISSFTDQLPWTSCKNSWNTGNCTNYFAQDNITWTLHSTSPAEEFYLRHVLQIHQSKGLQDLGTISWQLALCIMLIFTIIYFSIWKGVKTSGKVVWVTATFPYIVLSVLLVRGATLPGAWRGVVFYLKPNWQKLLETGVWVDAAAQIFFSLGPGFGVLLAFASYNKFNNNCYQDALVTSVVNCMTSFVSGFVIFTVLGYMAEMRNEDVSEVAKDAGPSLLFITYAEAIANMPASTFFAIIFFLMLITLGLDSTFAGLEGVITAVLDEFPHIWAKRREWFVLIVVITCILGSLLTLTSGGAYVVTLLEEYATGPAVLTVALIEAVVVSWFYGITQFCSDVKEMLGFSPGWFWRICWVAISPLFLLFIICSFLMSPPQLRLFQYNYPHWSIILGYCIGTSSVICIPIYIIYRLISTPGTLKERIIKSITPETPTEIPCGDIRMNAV

CC(C)=CCN1CC[C@]2(C)c3cc(O)ccc3C[C@H]1[C@H]2C [(+)-Pentazocine, (+)-pentazocine]
Hill (nH) ([1]; means ± SEM (n = 3 – 6)): 0.9 ± 0.1

COC(=O)[C@H]1[C@@H](OC(=O)c2ccccc2)C[C@@H]2CC[C@H]1N2C [(−)-cocaine]
inhibition of [125I]-E-IA-DM-PE-PIPZE uptake [2]: 50%

CN1CCN(CCc2ccc(Cl)c(Cl)c2)CC1 [BD1063]
adverse effects or abnormal behaviors ([3]; 2.5 μmol / kg i.v.): No adverse effects or abnormal behaviors | radioactivity in the blood after pretreatment ([3]; 60 min, blocker 2.5 μmol / kg i.v.): 0.76 ± 0.04 %ID / g | IC50 [1, 24]: 13.6 ± 0.7 nM | Ki [1, 25]: 9.6 ± 0.5 nM | Hill (nH) ([1]; means ± SEM (n = 3 – 6)): 1.3 ± 0.1

COc1cc2c(cc1OC)CN(CCCCNC(=O)c1cc(Br)cc(OC)c1OC)CC2 [Br-Mach, reference compound]
decrease of radioligand uptake in brain ([3]; 2.5 μmol / kg i.v., 60 min): 14% | decrease of radioligand uptake in heart ([3]; 2.5 μmol / kg i.v., 60 min): 15% | decrease of radioligand uptake in muscle ([3]; 2.5 μmol / kg i.v., 60 min): 24% | inhibition of radioligand uptake in spleen, kidney, lung or liver ([3]; 2.5 μmol / kg i.v., 60 min): did not inhibit | adverse effects or abnormal behaviors ([3]; 2.5 μmol / kg i.v.): No adverse effects or abnormal behaviors | IC50 [1, 24]: 9850 ± 807 nM | Ki [1, 25]: 6390 ± 524 nM | Hill (nH) ([1]; means ± SEM (n = 3 – 6)): 1.1 ± 0.2 | reduction of radioligand uptake across brain regions [4]: minimal but statistically significant

Cc1ccccc1NC(=N)Nc1ccccc1C [DTG, ditolylguanidine]
IC50 [1]: 209 ± 14 nM | Ki [1]: 114 ± 7 nM | Hill (nH) ([1]; means ± SEM (n = 3 – 6)): 1.0 ± 0.1

I/C=C/CN1CCN(CCc2ccc3c(c2)CCO3)CC1 [E-IA-BF-PE-PIPZE, (E)-1-(2-(2,3-dihydrobenzofuran-5-yl)ethyl)-4-(iodoallyl)piperazine]
adverse effects or abnormal behaviors ([3]; 2.5 μmol / kg i.v.): No adverse effects or abnormal behaviors | IC50 ([5]; read-out: IC50 Mu, [3H]-DAMGO 0.6 nM, guinea pig membranes): > 5 µM | inhibition at 5 µM ([5]; read-out: inhibition of specific radioligand binding, μ): ≤ 50% | IC50 [1]: 1.7 ± 0.2 nM | Ki [1]: 1.1 ± 0.1 nM | Hill (nH) ([1]; means ± SEM (n = 3 – 6)): 1.0 ± 0.1 | IC50 [6]: > 10 µM | inhibition at 10 µM ([6]; read-out: inhibition of specific radioligand binding, NET): ≤ 50% | Ki [7]: 0.43 ± 0.03 nM | Hill slope ([7]; [3H]-PTZ competition): −1.23 ± 0.04 | Selectivity: σ2/σ1 (Ki ratio) ([7]; σ2 Ki / σ1 Ki): 173 | Ki [8]: 74.5 ± 4.44 nM | reduction of radioligand uptake across brain regions [4]: over 92% | IC50 [9]: > 5 µM | inhibition at 5 µM ([9]; read-out: inhibition of specific radioligand binding, κ): ≤ 50% | IC50 [10]: > 10 µM | inhibition at 10 µM ([10]; read-out: inhibition of specific radioligand binding, SERT): ≤ 50% | IC50 [11]: > 5 µM | inhibition at 5 µM ([11]; read-out: inhibition of specific radioligand binding, δ): ≤ 50% | IC50 [12]: > 10 µM | inhibition at 10 µM ([12]; read-out: inhibition of specific radioligand binding, DAT): ≤ 50%

COc1ccc(CCN2CCN(CCCc3ccccc3)CC2)cc1OC [SA4503, 1-[2-(3,4-dimethoxyphenyl)ethyl]-4-(3-phenylpropyl)piperazine]
Ki [13]: 50 nM

COc1ccc(CCN2CCN(CCCc3ccccc3)CC2)cc1 [YZ-067]
σ1 receptor affinity relative to SA4503 [14]: improved affinity

CCCCCCC(C)(C)c1ccc([C@@H]2C[C@H](O)CC[C@H]2CCCO)c(O)c1 [[^3H]-CP55940]
Kd [15]: 1.5 nM

N#Cc1ccc(OCC2CCN(CC=CI)CC2)cc1 [[^123I]-TPCNE, [^123I]-1-(iodopropen-2-yl)-4-[(4-cyanophenoxy)methyl]piperidine]
Ki ([14]; read-out: apparent affinity (Ki) for σ1 sites in vitro): 0.67 nM

N#Cc1ccc(OCC2CCN(CC=C[123I])CC2)cc1 [[^123I]-TPCNE, [^123I]-1-(iodopropen-2-yl)-4-[(4-cyanophenoxy)methyl]piperidine]
clearance from human brain [16]: no clearance

I/C=C/CN1CCN(CCc2ccc3c(c2)CCO3)CC1 [[^125I]-E-IA-BF-PE-PIPZE, [^125I]-(E)-1-(2-(2,3-dihydrobenzofuran-5-yl)ethyl)-4-(iodoallyl)piperazine]
Ki ([7]; read-out: Sigma-1 Ki, [3H]-PTZ, mouse brain membranes, mean ± SEM, n = 4): 0.43 nM | Kd ([17]; read-out: kinetically determined Kd (koff / kon), from rate constants): 0.042 nM

[125I]/C=C/CN1CCN(CCc2ccc3c(c2)CCO3)CC1 [[^125I]-E-IA-BF-PE-PIPZE, [^125I]-(E)-1-(2-(2,3-dihydrobenzofuran-5-yl)ethyl)-4-(iodoallyl)piperazine]
specific radioligand binding in brain [3, 26]: 75% | specific radioligand binding in heart [3, 26]: 87% | specific radioligand binding in lung [3, 26]: 87% | specific radioligand binding in muscle [3, 26]: 61% | radioactivity in the blood, controls ([3]; 60 min, saline-treated control group): 0.38 ± 0.09 %ID / g | Non-Specific binding Whole Brain, 30 min ([3]; mouse, in vivo, 0.5 h): 0.89 %ID /g | Specific binding Whole Brain, 30 min ([3]; mouse, in vivo, 0.5 h): 4.90 %ID /g | Non-Specific binding Whole Brain, 60 min ([3]; mouse, in vivo, 1 h): 0.60 %ID /g | Specific binding Whole Brain, 60 min ([3]; mouse, in vivo, 1 h): 5.38 %ID /g | Non-Specific binding Whole Brain, 240 min ([3]; mouse, in vivo, 4 h): 0.34 %ID /g | Specific binding Whole Brain, 240 min ([3]; mouse, in vivo, 4 h): 4.14 %ID /g | Specific / Non-Specific Whole Brain, 30 min ([3]; ratio of %ID /g values): 5.5 | Specific / Non-Specific Whole Brain, 60 min ([3]; ratio of %ID /g values): 9.0 | Specific / Non-Specific Whole Brain, 240 min ([3]; ratio of %ID /g values): 12 | Specific / Non-Specific Whole Brain, 240 min ([3]; ratio of %ID /g values, listed as [^125I]-E-IA-BF-PIPZE): 12.2 | blood level ([18]; 5 min): 0.31 ± 0.03 %ID / g | radioactivity in the eye ([18]; 5 min): 2.01 ± 0.13 %ID / g | brain uptake ([18]; 5 min, i.v., mean ± SD): 6.14 ± 0.94 %ID / g | peak brain uptake ([18]; 15 min, i.v., mean ± SD): 6.56 ± 1.23 %ID / g | brain uptake ([18]; 4 h): 4.48 ± 0.22 %ID / g | blood level ([18]; 24 h): 0.08 ± 0.01 %ID / g | brain uptake ([18]; 24 h): 0.76 ± 0.091 %ID / g | clearance t½ from lung ([18]; monoexponential decay, r^2 0.88): 104 min | clearance t½ from heart ([18]; monoexponential decay, r^2 0.90): 119 min | initial whole brain uptake ([18]; mouse, in vivo): > 6 % injected dose / g | uptake in heart relative to brain, higher by ([18]; mouse, in vivo): 50% | uptake in lung compared to brain ([18]; mouse, in vivo): 5 fold | Binding Potential (BP) [19]: 97 | Bound / Free Y-intercept ([20]; (fmol / mg protein) / nM, single experiment): 1942 | fold higher affinity from rate constants compared to saturation binding ([20]; Kd 0.042 nM vs […]): 5.7 fold | fold higher σ1 receptor affinity than [125I]-E-IA-DM-PE-PIPZE ([20]; measured Kd, mouse brain membranes): 16 fold | Bmax ([20]; mouse brain membranes, 37 °C, 180 min, four trials, listed as [^125I]-E-IA-BF-PIPZE): 472 ± 13 fmol / mg protein | fold higher lipophilicity than [125I]-E-IA-DM-PE-PIPZE [21]: 2.8 fold | Log D7.4 ([21]; n-octanol / buffer pH 7.4, n = 5): 2.69 ± 0.28 | kobs ([17]; 0.16 nM radioligand, 37 °C): 0.016 ± 0.002 min⁻¹ | time to steady-state binding ([17]; 0.16 nM radioligand, 37 °C): ~180 min | koff ([17]; 0.16 nM radioligand, 37 °C, haloperidol-initiated dissociation): 0.0033 ± 0.0003 min⁻¹ | increase of protein binding with respect to [125I]-E-IA-DM-PE-PIPZE [22]: 50% | Protein Binding [22]: 71 ± 0.3% | Protein Binding [22, 27]: 71.2 ± 0.3% | extractable radioactivity, liver ([23]; 60 min): 80% | urinary radioactivity as polar metabolites ([23]; 60 min): 99% | radioactivity in brain tissue from intact radioligand ([23]; 60 min, 100 μCi i.v.): About 99% | Radiometabolites Whole Brain, 60 min [23]: 1% | Radiometabolites Whole Brain, 60 min [23, 27]: 1%
